Calls of active or inactive are those of the source. No cut-off for these calls is given here.
Experiments:
[1] = target: T1, Epidermal growth factor receptor (Homo sapiens, UniProt P00533); assay: Inhibition of EGFR up to 40 uM by HTRF assay
[2] = target: T2, Myosin light chain kinase, smooth muscle (Homo sapiens, UniProt Q15746); assay: Inhibition of MLCK up to 40 uM by HTRF assay
Procedure, shortened: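 HTRF activity assay with peptide substrate STK1 at 375 nM and ATP at its Km (18 µM), in the presence of Ca2+/calmodulin. Kinase and inhibitor preincubated 30 min, then ATP plus substrate added. Detection by Eu-cryptate anti-phospho-STK1 antibody and streptavidin-XL665, with the 665/620 nm FRET ratio read. Eight inhibitor concentrations, Hill 4-parameter fit. At least two independent runs, each in duplicate. NI means no inhibition up to 40 µM.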

[3] = target: T1, Epidermal growth factor receptor; assay: Inhibition of EGFR by HTRF assay
[4] = target: T2, Myosin light chain kinase, smooth muscle; assay: Inhibition of MLCK by HTRF assay

T2 sequence (Q15746 whole entry): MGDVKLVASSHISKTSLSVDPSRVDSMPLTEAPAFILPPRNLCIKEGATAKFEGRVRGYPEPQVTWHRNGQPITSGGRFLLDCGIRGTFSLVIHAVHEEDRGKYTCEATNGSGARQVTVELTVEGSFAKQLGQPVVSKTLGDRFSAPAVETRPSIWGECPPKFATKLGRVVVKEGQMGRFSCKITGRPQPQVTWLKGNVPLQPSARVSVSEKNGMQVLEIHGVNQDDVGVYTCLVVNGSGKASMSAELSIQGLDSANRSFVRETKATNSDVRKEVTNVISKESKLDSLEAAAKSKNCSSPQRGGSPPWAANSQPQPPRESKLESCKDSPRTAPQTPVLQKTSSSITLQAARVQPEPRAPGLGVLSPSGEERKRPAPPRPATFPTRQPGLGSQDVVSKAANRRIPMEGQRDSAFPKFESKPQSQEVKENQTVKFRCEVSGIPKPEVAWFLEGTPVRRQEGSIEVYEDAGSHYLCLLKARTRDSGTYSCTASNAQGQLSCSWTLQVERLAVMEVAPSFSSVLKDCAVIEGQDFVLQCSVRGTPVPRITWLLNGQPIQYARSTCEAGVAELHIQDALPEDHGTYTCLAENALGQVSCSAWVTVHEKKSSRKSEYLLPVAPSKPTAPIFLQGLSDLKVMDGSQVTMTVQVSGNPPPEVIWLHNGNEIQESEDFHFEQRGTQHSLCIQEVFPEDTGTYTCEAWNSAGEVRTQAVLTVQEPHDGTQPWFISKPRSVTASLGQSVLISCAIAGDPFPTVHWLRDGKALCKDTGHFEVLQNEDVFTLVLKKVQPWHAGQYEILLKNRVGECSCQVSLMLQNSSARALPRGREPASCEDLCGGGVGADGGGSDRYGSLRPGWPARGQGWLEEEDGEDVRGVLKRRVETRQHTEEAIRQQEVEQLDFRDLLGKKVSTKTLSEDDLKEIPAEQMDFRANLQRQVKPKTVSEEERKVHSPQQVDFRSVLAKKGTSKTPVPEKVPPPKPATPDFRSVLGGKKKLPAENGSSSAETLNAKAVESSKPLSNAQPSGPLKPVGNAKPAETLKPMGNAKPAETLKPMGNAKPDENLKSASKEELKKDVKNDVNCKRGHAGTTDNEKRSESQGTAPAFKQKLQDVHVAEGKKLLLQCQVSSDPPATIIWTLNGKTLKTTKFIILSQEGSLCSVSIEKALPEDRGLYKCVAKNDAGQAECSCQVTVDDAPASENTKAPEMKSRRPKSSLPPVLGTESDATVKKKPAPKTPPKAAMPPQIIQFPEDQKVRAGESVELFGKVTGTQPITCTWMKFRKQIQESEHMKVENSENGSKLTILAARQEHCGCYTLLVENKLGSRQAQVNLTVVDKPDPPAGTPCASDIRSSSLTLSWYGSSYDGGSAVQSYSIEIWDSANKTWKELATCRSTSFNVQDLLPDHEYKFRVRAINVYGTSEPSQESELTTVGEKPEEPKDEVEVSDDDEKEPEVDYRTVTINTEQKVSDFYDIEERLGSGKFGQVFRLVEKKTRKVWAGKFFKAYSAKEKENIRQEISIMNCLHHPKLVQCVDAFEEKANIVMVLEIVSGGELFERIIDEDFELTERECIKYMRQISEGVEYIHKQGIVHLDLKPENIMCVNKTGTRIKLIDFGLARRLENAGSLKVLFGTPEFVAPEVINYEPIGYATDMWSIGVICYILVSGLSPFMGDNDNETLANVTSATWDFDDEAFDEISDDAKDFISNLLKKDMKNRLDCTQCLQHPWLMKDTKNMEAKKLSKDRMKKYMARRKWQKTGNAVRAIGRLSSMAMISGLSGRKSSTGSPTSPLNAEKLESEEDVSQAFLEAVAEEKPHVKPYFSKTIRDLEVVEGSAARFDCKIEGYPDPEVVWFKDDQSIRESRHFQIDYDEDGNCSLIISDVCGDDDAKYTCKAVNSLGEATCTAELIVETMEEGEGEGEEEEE
T1 sequence (P00533 whole entry): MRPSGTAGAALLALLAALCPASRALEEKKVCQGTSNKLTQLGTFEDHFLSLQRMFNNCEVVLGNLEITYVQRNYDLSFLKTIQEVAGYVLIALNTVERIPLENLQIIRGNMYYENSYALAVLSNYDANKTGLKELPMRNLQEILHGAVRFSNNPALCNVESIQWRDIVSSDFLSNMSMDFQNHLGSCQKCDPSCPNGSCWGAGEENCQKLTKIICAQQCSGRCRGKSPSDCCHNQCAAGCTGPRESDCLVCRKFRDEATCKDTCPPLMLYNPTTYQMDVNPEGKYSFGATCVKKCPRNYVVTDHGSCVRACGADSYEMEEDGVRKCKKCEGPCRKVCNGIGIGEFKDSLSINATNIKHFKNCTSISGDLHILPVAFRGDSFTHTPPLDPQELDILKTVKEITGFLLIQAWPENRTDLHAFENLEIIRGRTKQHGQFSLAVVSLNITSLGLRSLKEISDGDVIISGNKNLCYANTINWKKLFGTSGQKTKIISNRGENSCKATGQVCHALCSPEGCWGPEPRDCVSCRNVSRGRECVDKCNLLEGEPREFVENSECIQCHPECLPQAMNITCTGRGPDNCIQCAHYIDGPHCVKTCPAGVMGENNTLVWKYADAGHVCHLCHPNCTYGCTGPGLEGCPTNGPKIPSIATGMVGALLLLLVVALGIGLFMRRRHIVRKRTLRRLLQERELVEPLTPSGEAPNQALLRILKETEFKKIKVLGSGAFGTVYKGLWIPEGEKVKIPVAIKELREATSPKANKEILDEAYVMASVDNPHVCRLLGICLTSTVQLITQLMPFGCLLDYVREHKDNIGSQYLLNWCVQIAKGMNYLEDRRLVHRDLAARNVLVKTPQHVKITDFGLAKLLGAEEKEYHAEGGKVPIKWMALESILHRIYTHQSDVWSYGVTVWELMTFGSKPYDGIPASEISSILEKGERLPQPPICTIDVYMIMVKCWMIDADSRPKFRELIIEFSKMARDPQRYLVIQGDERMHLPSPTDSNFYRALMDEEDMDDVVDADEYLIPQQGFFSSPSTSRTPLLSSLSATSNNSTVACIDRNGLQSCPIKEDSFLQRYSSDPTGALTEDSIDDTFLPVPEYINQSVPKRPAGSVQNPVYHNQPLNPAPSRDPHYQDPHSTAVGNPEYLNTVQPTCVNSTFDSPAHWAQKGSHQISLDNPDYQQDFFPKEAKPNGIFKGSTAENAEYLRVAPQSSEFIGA

| SMILES | inhibition [2] | IC50 [3] | also measured |
| --- | --- | --- | --- |
| N#Cc1cnc(Nc2cccc(Br)c2)c2cc(NC(=O)c3cc4ccccc4[nH]3)ccc12 | inactive |  | inhibition [1]: inactive |
| NCCCCCCNS(=O)(=O)c1cccc2c(Cl)cccc12 |  |  | Ki [4]: 110 µM |
| O=S(=O)(c1cccc2cnccc12)N1CCCNCC1 [FASUDIL] |  |  | IC50 [4]: 21.6 µM; Ki [4]: 36 µM |
| COC[C@H]1OC(=O)c2coc3c2[C@@]1(C)C1=C(C3=O)[C@@H]2CCC(=O)[C@@]2(C)C[C@H]1OC(C)=O [WORTMANNIN] |  |  | IC50 [4]: 0.17 µM |
| O=S(=O)(c1cccc2c(I)cccc12)N1CCCNCC1 |  |  | Ki [4]: 0.3 µM |

Continued, in another order:

| inhibition [2] | IC50 [3] | SMILES | also measured |
| --- | --- | --- | --- |
| inactive | 20.8 µM | CCC(=O)Nc1ccc2c(C#N)cnc(Nc3cccc(Br)c3)c2c1 |  |
| inactive | 55.6 µM | N#Cc1cnc(Nc2cccc(Br)c2)c2cc(NC(=O)c3ccco3)ccc12 |  |
| inactive | 6.9 µM | N#Cc1cnc(Nc2cccc(Br)c2)c2cc(NC(=O)CCN3CCOCC3)ccc12 |  |
| inactive | 45.2 µM | N#Cc1cnc(Nc2cccc(Br)c2)c2cc(NC(=O)c3ccoc3)ccc12 |  |
| inactive | 2.2 µM | N#Cc1cnc(Nc2cccc(Br)c2)c2cc(NC(=O)[C@@H]3CCC(=O)N3)ccc12 |  |
| inactive | 12.8 µM | CCOC(=O)Nc1ccc2c(C#N)cnc(Nc3cccc(Br)c3)c2c1 |  |

— ChEMBL document CHEMBL1641579, “Synthesis and biological evaluation of 7-substituted-1-(3-bromophenylamino)isoquinoline-4-carbonitriles as inhibitors of myosin light chain kinase and epidermal growth factor receptor” (Bioorg Med Chem, 2011)
